Published values of several laboratories.
Protocols differ between the studies behind these lines.
Target: AP2-associated protein kinase 1 (AAK1, Homo sapiens, UniProt Q2M2I8)

The remaining binding of `CNC(=O)[C@@H]1CC[C@@H](n2c(-c3ccc4cnccc4c3)nc3ccc(C(=O)NCc4cccc(C(N)=O)c4)cc32)C1` is reported as 93% (binding; competition with immobilised ligand; 1 µM).
`C[C@@H](c1ccc(-n2cnc3c(N)ncnc32)cc1)N1CCc2nn(C)c(Cc3ccccc3)c2C1=O` gave a remaining binding of 98% (binding; competition with immobilised ligand; 0.1 µM).
`C=CC(=O)N1CCC(C(=O)NCC(=O)N2CCN(c3nc(-c4cnc(N)nc4C(F)F)nc(N4CCOCC4)n3)CC2)CC1` has a remaining binding of 100% (binding; competition with immobilised ligand; 1 µM).
With `Nc1ncc2c(n1)-c1c([nH]c3ccc(C#CC4CC4)cc13)CCCC2` the remaining binding was 92% (binding; competition with immobilised ligand; 1 µM).
`COc1cnc(Nc2cccc(S(N)(=O)=O)c2)nc1N1CCN(c2ccccc2)CC1` has a remaining binding of 73% (binding; competition with immobilised ligand; 1 µM).
With `CCc1ccccc1C(=O)Nc1n[nH]c2c(C)c(F)c(C3C(C#N)=C(C)N(C)C(C)=C3C#N)cc12` the remaining binding was 81% (binding; 1 µM).
For `CN(C)c1nccc(-c2cnc3ncccn23)n1`, the remaining binding was 88% (binding; 1 µM).
`COc1ncc2cc3ccccc3nc2c1C#N` gave a remaining binding of 96% (cell-free assay; competition with immobilised ligand; 5 µM).
With `N[C@H]1CCN(c2nccc(-c3cnn4ncccc34)n2)C1` the remaining binding was 91% (binding; 1 µM).
With `CC(=O)C1=C(C)N(c2cccc(C(F)(F)F)c2)C(=O)N[C@@H]1c1ccc(C#N)nc1` the remaining binding was 100% (binding; 1 µM).
For `CN(c1nccc(-c2cnn3ncccc23)n1)C1CC1`, the remaining binding was 100% (binding; 1 µM).
`CN(C(=O)c1ccccc1)c1cc(N(C)c2ccc3c(c2)CCc2ccc(C(=O)NCCN4CCOCC4)cc2C3=O)ccc1F` gave a remaining binding of 100% (binding; 1 µM).
`O=C(Nc1c[nH]nc1C(=O)NC1CCNCC1)c1cc(F)cc(F)c1` has a remaining binding of 100% (binding; competition with immobilised ligand; 1 µM).
`O=C(NCc1ncc(C(F)(F)F)cc1Cl)c1ccc2c(c1)C1(CCS(=O)(=O)CC1)[C@H](C1CC1)N2S(=O)(=O)c1ccc(F)cc1` has a remaining binding of 99% (binding; 1 µM).
`O=C(c1ccc(Nc2ncc(Cl)c(-c3ccc(Cl)s3)n2)cc1)N1CCC(N2CCCC2)CC1` has a remaining binding of 41% (binding; competition with immobilised ligand; 1 µM).
`O=C(O)c1cc(-c2ccc(C3CCNCC3)cc2)c2ccc(-c3ccc(C(F)(F)F)cc3)cc2c1` gave a remaining binding of 100% (binding; 1 µM).
`CN(C)c1nccc(-c2cnn3ncccc23)n1` gave a remaining binding of 75% (binding; 1 µM).
For `CCCCN(CCCC)C(=O)CN1C[C@H](c2cc(OC)c3c(c2)OCO3)[C@@H](C(=O)O)[C@@H]1CC(C)(C)CCC`, the remaining binding was 100% (binding; 1 µM).
For `C[C@@H]1CCN(c2nccc(-c3cnn4ncccc34)n2)C1`, the remaining binding was 71% (binding; 1 µM).
The remaining binding of `O=C(c1ccc(Nc2nccc(-c3cc4ccccc4s3)n2)cc1)N1CCC(N2CCCC2)CC1` is reported as 21% (binding; competition with immobilised ligand; 1 µM).
The remaining binding of `CN(C)c1ncc(F)c(-c2cnn3ncccc23)n1` is reported as 89% (binding; 1 µM).
`Cc1cnc(Nc2ccc(C(=O)N3CCC(N4CCCC4)CC3)cc2)nc1-c1cc2ccccc2s1` has a remaining binding of 22% (binding; competition with immobilised ligand; 1 µM).
